The source made the active and inactive calls. The calls are words filed in the database; no cut-off is given here.
How the values were obtained:
[1] = target: GABA-A receptor; anion channel; assay: Displacing potential to [3H]diazepam binding to benzodiazepine receptor in Wistar rat cerebral cortex; assay type: tissue-based
Mus musculus [2] = species on record: Mus musculus; assay: Agonist activity was evaluated by inhibition of the PTZ-induced convulsions at a PTZ dose of 125 mg/ kg; assay type: functional; details: PTZ 125 mg/kg
Outline: (§1)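 Male mice, groups of 8–16; test compound given iv, then immediately PTZ 125 mg/kg sc (convulsive dose). Endpoint: prevention of tonic convulsions and death over 2 h; dose protecting 50% computed by probit method with 95% confidence limits; partial activity given as percentage of animals affected at a stated dose.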

Mus musculus [3] = assay: Inverse agonist activity was evaluated by potentiation of the pentylenetetrazole (PTZ) (75 mg/kg) induced convulsions; inactive to 10; assay type: functional, organism-based
Outline: (§2)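 Male mice, groups of 8–16, given test compound iv and immediately challenged with subconvulsive PTZ (75 or 90 mg/kg sc). Tonic convulsions and death recorded over 2 h; dose producing effect in 50% derived by probit method with 95% confidence limits, or percentage of animals affected at a single dose.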

Mus musculus [4] = assay: Inverse agonist activity was evaluated by potentiation of the pentylenetetrazole (PTZ) (90 mg/kg) induced convulsions; assay type: functional; outline: as §2
Mus musculus [5] = species on record: Mus musculus; assay: Agonist activity was evaluated by inhibition of the PTZ-induced convulsions at a PTZ dose of 125 mg/ kg; inactive to 10; assay type: functional, organism-based; set-up: dose 125 mg/ kg; outline: as §1
Mus musculus [6] = assay: Inverse agonist activity was evaluated by potentiation of the pentylenetetrazole (PTZ) (90 mg/kg) induced convulsions; inactive to 10; assay type: functional, organism-based; outline: as §2
Mus musculus [7] = assay: Inhibition of tonic convulsions and death in mice after administration of 2.5 mg/kg of compound intravenously; assay type: functional; details: route intravenous
Outline: (§3)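 Proconvulsant (inverse agonist) assay in groups of 8–16 male mice. Each mouse received the compound iv and was immediately challenged with a sub-convulsive dose of pentylenetetrazole sc, either 75 or 90 mg/kg. Animals were watched for 2 h for tonic convulsions and death. The value is the percentage of animals affected at the stated dose.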

Mus musculus [8] = assay: Inverse agonist activity was evaluated by potentiation of the pentylenetetrazole (PTZ) (75 mg/kg) induced convulsions; assay type: functional; outline: as §2
Mus musculus [9] = assay: Inhibition to produce tonic convulsions and death in mice after administration of 10 mg/kg intravenously; assay type: functional; details: route intravenous; outline: as §3

SMILES: CCc1csc(-n2[nH]c3c(cnc4cc(C)ccc43)c2=O)c1
- Ki [1]: 0.6 nM
- ED50 (Mus musculus [2]): 5.15 mg/kg

SMILES: Cc1csc(-n2[nH]c3c(cnc4cc(C)ccc43)c2=O)c1
- Ki [1]: 0.48 nM
- ED50 (Mus musculus [3]): inactive
- ED50 (Mus musculus [4]): 5.15 mg/kg

SMILES: CCCCc1ccc(-n2[nH]c3c(cnc4cc(C)ccc43)c2=O)s1
- Ki [1]: 1.48 nM
- ED50 (Mus musculus [2]): 0.22 mg/kg

SMILES: O=C1C2C=Nc3ccccc3C2=NN1c1ccccc1 (centres undefined) [CGS-8216]
- ED50 (Mus musculus [3]): inactive
- ED50 (Mus musculus [4]): 0.2 mg/kg

SMILES: CCCc1cc(-n2[nH]c3c(cnc4cc(C)ccc43)c2=O)cs1
- Ki [1]: 1.04 nM
- ED50 (Mus musculus [5]): inactive
- ED50 (Mus musculus [6]): inactive

SMILES: O=C1C2C=Nc3ccccc3C2=NN1c1ccc(Cl)cc1 (centres undefined) [CGS-9896]
- ED50 (Mus musculus [2]): 0.07 mg/kg

SMILES: Cc1ccc2c(c1)ncc1c(=O)n(-c3cccs3)[nH]c12
- Ki [1]: 0.41 nM
- ED50 (Mus musculus [4]): 0.57 mg/kg
- inhibition in vivo at 2.5 mg/kg (Mus musculus [7]): 62.5%

SMILES: Cc1ccc2c(c1)ncc1c(=O)n(-c3ccc(C)s3)[nH]c12
- Ki [1]: 0.32 nM
- ED50 (Mus musculus [2]): 0.16 mg/kg

SMILES: Cc1ccc2c(c1)ncc1c(=O)n(-c3csc(C)c3)[nH]c12
- Ki [1]: 0.32 nM
- ED50 (Mus musculus [8]): 0.47 mg/kg
- ED50 (Mus musculus [4]): 0.13 mg/kg

SMILES: CN1C(=O)CN=C(c2ccccc2)c2cc(Cl)ccc21 [DIAZEPAM]
- ED50 (Mus musculus [2]): 0.15 mg/kg

SMILES: CCc1ccc(-n2[nH]c3c(cnc4cc(C)ccc43)c2=O)s1
- Ki [1]: 1.02 nM
- ED50 (Mus musculus [2]): 0.32 mg/kg

SMILES: CCCc1csc(-n2[nH]c3c(cnc4cc(C)ccc43)c2=O)c1
- Ki [1]: 1.01 nM
- ED50 (Mus musculus [2]): 3.54 mg/kg

SMILES: CCOC(=O)c1cc2c(cn1)[nH]c1ccccc12
- ED50 (Mus musculus [8]): 1 mg/kg
- ED50 (Mus musculus [4]): 0.46 mg/kg

SMILES: CCc1cc(-n2[nH]c3c(cnc4cc(C)ccc43)c2=O)cs1
- Ki [1]: 0.41 nM
- ED50 (Mus musculus [3]): inactive
- inhibition in vivo at 10 mg/kg (Mus musculus [9]): 50%

SMILES: Cc1ccc2c(c1)ncc1c(=O)n(-c3ccsc3)[nH]c12
- Ki [1]: 0.73 nM
- ED50 (Mus musculus [8]): 0.43 mg/kg
- ED50 (Mus musculus [4]): 0.14 mg/kg
